Assay results reported in ChEMBL document CHEMBL1926550, “Synthesis and antibacterial activity of naphthyridone derivatives containing mono/difluoro-methyloxime pyrrolidine scaffolds” (2012).
In brackets after ≈: the same amount, converted by molar mass.

Columns and labels:
Type in all cases: functional
[1] = test system: Klebsiella pneumoniae; assay: Antibacterial activity against Klebsiella pneumoniae 10-3 infected KM mouse systemic infection model assessed as decrease in mouse mortality administered orally twice after 1 and 4 hrs post infection measured up to 7 days; conditions: 10-3, po
In short: (§1)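 Strains grown on MH agar at 35 °C for 18 h, suspended in gastric mucin. Male KM mice (19–21 g), groups of 10, infected intraperitoneally with 0.5 mL at 5–10× MLD. Four oral dose levels per drug at 1 and 4 h post infection. Mortality followed 7 days; ED50 with 95% confidence limits by Bliss method.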

[2] = test system: Escherichia coli; assay: Antibacterial activity against Escherichia coli 10-1 after 18 hrs by two fold serial dilution method; conditions: 10-1, 18 h
In short: (§2)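 Agar two-fold serial dilution in melted Mueller-Hinton agar, final concentrations 128 down to 0.008 μg/mL. Plates inoculated with 10⁴ cfu and incubated at 35 °C for 18 h. MIC taken as the lowest concentration giving no visible growth on the plate.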

[3] = test system: Escherichia coli; assay: Antibacterial activity against Escherichia coli 10-2 infected KM mouse systemic infection model assessed as decrease in mouse mortality administered orally twice after 1 and 4 hrs post infection measured up to 7 days; conditions: 10-2, po; in short: as §1
[4] = test system: Escherichia coli; assay: Antibacterial activity against Escherichia coli 10-2 after 18 hrs by two fold serial dilution method; conditions: 10-2, 18 h; in short: as §2
[5] = test system: Pseudomonas aeruginosa; assay: Antibacterial activity against Pseudomonas aeruginosa 10-1 after 18 hrs by two fold serial dilution method; conditions: 10-1, 18 h; in short: as §2
[6] = test system: Enterococcus faecium; assay: Antibacterial activity against Enterococcus faecium 09-4 after 18 hrs by two fold serial dilution method; conditions: 09-4, 18 h; in short: as §2
[7] = test system: Staphylococcus aureus; assay: Antibacterial activity against methicillin-resistant Staphylococcus aureus 10-2 infected KM mouse systemic infection model assessed as decrease in mouse mortality administered orally twice after 1 and 4 hrs post infection measured up to 7 days; conditions: 10-2, po; in short: as §1
[8] = test system: Staphylococcus aureus; assay: Antibacterial activity against methicillin-sensitive Staphylococcus aureus 10-5 after 18 hrs by two fold serial dilution method; conditions: 10-5, 18 h; in short: as §2
[9] = test system: Escherichia coli; assay: Antibacterial activity against Escherichia coli 09-2 after 18 hrs by two fold serial dilution method; conditions: 09-2, 18 h; in short: as §2
[10] = test system: Staphylococcus epidermidis; assay: Antibacterial activity against methicillin-resistant Staphylococcus epidermidis 10-4 after 18 hrs by two fold serial dilution method; conditions: 10-4, 18 h
In short: (§3)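 Agar two-fold serial dilution in melted Mueller-Hinton agar, 128 to 0.008 μg/mL. Plates inoculated with 10⁴ cfu, incubated 35 °C for 18 h. MIC taken as lowest concentration giving no visible growth on the plate.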

[11] = test system: Enterococcus faecium; assay: Antibacterial activity against Enterococcus faecium 09-5 after 18 hrs by two fold serial dilution method; conditions: 09-5, 18 h; in short: as §2
[12] = test system: Enterococcus faecium; assay: Antibacterial activity against Enterococcus faecium 09-3 after 18 hrs by two fold serial dilution method; conditions: 09-3, 18 h; in short: as §2
[13] = test system: Staphylococcus aureus; assay: Antibacterial activity against methicillin-resistant Staphylococcus aureus 10-4 after 18 hrs by two fold serial dilution method; conditions: 10-4, 18 h; in short: as §3
[14] = test system: Pseudomonas aeruginosa; assay: Antibacterial activity against Pseudomonas aeruginosa 10-3 after 18 hrs by two fold serial dilution method; conditions: 10-3, 18 h; in short: as §2
[15] = test system: Streptococcus pneumoniae; assay: Antibacterial activity against Streptococcus pneumoniae 10-1 after 18 hrs by two fold serial dilution method; conditions: 10-1, 18 h; in short: as §2
[16] = test system: Staphylococcus epidermidis; assay: Antibacterial activity against methicillin-sensitive Staphylococcus epidermidis 10-2 after 18 hrs by two fold serial dilution method; conditions: 10-2, 18 h; in short: as §2
[17] = test system: Staphylococcus aureus; assay: Antibacterial activity against methicillin-resistant Staphylococcus aureus 10-3 after 18 hrs by two fold serial dilution method; conditions: 10-3, 18 h; in short: as §3
[18] = test system: Pseudomonas aeruginosa; assay: Antibacterial activity against Pseudomonas aeruginosa 10-1 infected KM mouse systemic infection model assessed as decrease in mouse mortality administered orally twice after 1 and 4 hrs post infection measured up to 7 days; conditions: 10-1, po; in short: as §1
[19] = test system: Staphylococcus epidermidis; assay: Antibacterial activity against methicillin-resistant Staphylococcus epidermidis 10-4 infected KM mouse systemic infection model assessed as decrease in mouse mortality administered orally twice after 1 and 4 hrs post infection measured up to 7 days; conditions: 10-4, po; in short: as §1
[20] = test system: Staphylococcus aureus; assay: Antibacterial activity against methicillin-resistant Staphylococcus aureus 10-1 after 18 hrs by two fold serial dilution method; conditions: 10-1, 18 h; in short: as §3
[21] = test system: Staphylococcus aureus; assay: Antibacterial activity against Staphylococcus aureus ATCC 25923 after 18 hrs by two fold serial dilution method; conditions: ATCC 25923, 18 h; in short: as §2
[22] = test system: Enterococcus faecalis; assay: Antibacterial activity against Enterococcus faecalis 09-1 after 18 hrs by two fold serial dilution method; conditions: 09-1, 18 h; in short: as §2
[23] = test system: Staphylococcus epidermidis; assay: Antibacterial activity against methicillin-resistant Staphylococcus epidermidis 10-1 after 18 hrs by two fold serial dilution method; conditions: 10-1, 18 h; in short: as §3
[24] = test system: Staphylococcus aureus; assay: Antibacterial activity against methicillin-sensitive Staphylococcus aureus 10-3 after 18 hrs by two fold serial dilution method; conditions: 10-3, 18 h; in short: as §2
[25] = test system: Escherichia coli; assay: Antibacterial activity against Escherichia coli 09-3 after 18 hrs by two fold serial dilution method; conditions: 09-3, 18 h; in short: as §2
[26] = test system: Staphylococcus epidermidis; assay: Ratio of gemifloxacin ED50 to compound ED50 for methicillin-resistant Staphylococcus epidermidis 10-4 infected KM mouse systemic infection model
[27] = test system: Pseudomonas aeruginosa; assay: Antibacterial activity against Pseudomonas aeruginosa ATCC 27853 after 18 hrs by two fold serial dilution method; conditions: ATCC 27853, 18 h; in short: as §2
[28] = test system: Staphylococcus epidermidis; assay: Antibacterial activity against methicillin-resistant Staphylococcus epidermidis 10-2 after 18 hrs by two fold serial dilution method; conditions: 10-2, 18 h; in short: as §3
[29] = test system: Staphylococcus aureus; assay: Antibacterial activity against methicillin-sensitive Staphylococcus aureus 10-4 after 18 hrs by two fold serial dilution method; conditions: 10-4, 18 h; in short: as §2
[30] = test system: Enterococcus faecium; assay: Antibacterial activity against Enterococcus faecium 09-6 after 18 hrs by two fold serial dilution method; conditions: 09-6, 18 h; in short: as §2
[31] = test system: Staphylococcus epidermidis; assay: Ratio of ciprofloxacin ED50 to compound ED50 for methicillin-resistant Staphylococcus epidermidis 10-4 infected KM mouse systemic infection model
[32] = test system: Klebsiella pneumoniae; assay: Antibacterial activity against Klebsiella pneumoniae 09-2 after 18 hrs by two fold serial dilution method; conditions: 09-2, 18 h; in short: as §2
[33] = test system: Staphylococcus aureus; assay: Antibacterial activity against methicillin-sensitive Staphylococcus aureus 10-6 after 18 hrs by two fold serial dilution method; conditions: 10-6, 18 h; in short: as §2
[34] = test system: Staphylococcus aureus; assay: Antibacterial activity against methicillin-sensitive Staphylococcus aureus 10-1 after 18 hrs by two fold serial dilution method; conditions: 10-1, 18 h; in short: as §2
[35] = test system: Enterococcus faecalis; assay: Antibacterial activity against Enterococcus faecalis 09-2 after 18 hrs by two fold serial dilution method; conditions: 09-2, 18 h; in short: as §2
[36] = test system: Staphylococcus aureus; assay: Antibacterial activity against methicillin-resistant Staphylococcus aureus 10-2 after 18 hrs by two fold serial dilution method; conditions: 10-2, 18 h; in short: as §3
[37] = test system: Staphylococcus epidermidis; assay: Antibacterial activity against methicillin-sensitive Staphylococcus epidermidis 10-1 after 18 hrs by two fold serial dilution method; conditions: 10-1, 18 h; in short: as §2
[38] = test system: Escherichia coli; assay: Antibacterial activity against Escherichia coli 09-1 after 18 hrs by two fold serial dilution method; conditions: 09-1, 18 h; in short: as §2
[39] = test system: Klebsiella pneumoniae; assay: Antibacterial activity against Klebsiella pneumoniae 10-1 after 18 hrs by two fold serial dilution method; conditions: 10-1, 18 h; in short: as §2
[40] = test system: Klebsiella pneumoniae; assay: Antibacterial activity against Klebsiella pneumoniae 10-3 after 18 hrs by two fold serial dilution method; conditions: 10-3, 18 h; in short: as §2
[41] = test system: Staphylococcus aureus; assay: Antibacterial activity against methicillin-sensitive Staphylococcus aureus 10-2 after 18 hrs by two fold serial dilution method; conditions: 10-2, 18 h; in short: as §2
[42] = test system: Enterococcus faecium; assay: Antibacterial activity against Enterococcus faecium 09-2 after 18 hrs by two fold serial dilution method; conditions: 09-2, 18 h; in short: as §2
[43] = test system: Enterococcus faecium; assay: Antibacterial activity against Enterococcus faecium 09-1 after 18 hrs by two fold serial dilution method; conditions: 09-1, 18 h; in short: as §2
[44] = test system: Escherichia coli; assay: Antibacterial activity against Escherichia coli ATCC 25922 after 18 hrs by two fold serial dilution method; conditions: ATCC 25922, 18 h; in short: as §2
[45] = test system: Pseudomonas aeruginosa; assay: Antibacterial activity against Pseudomonas aeruginosa 10-2 after 18 hrs by two fold serial dilution method; conditions: 10-2, 18 h; in short: as §2
[46] = test system: Escherichia coli; assay: Antibacterial activity against Escherichia coli 10-3 after 18 hrs by two fold serial dilution method; conditions: 10-3, 18 h; in short: as §2

NCC1CN(c2nc3c(cc2F)c(=O)c(C(=O)O)cn3C2CC2)C/C1=N\OCF (racemic)
ED50 [1]: > 160 mg/kg
MIC [2]: 32 µg/mL (≈ 78.6 µM)
ED50 [3]: 8.79 mg/kg
MIC [4]: 0.5 µg/mL (≈ 1.23 µM)
MIC [5]: 0.5 µg/mL (≈ 1.23 µM)
MIC [6]: 0.06 µg/mL (≈ 0.147 µM)
ED50 [7]: 16.9 mg/kg
MIC [8]: 0.125 µg/mL (≈ 0.307 µM)
MIC [9]: 32 µg/mL (≈ 78.6 µM)
MIC [10]: 2 µg/mL (≈ 4.91 µM)
MIC [11]: 32 µg/mL (≈ 78.6 µM)
MIC [12]: 16 µg/mL (≈ 39.3 µM)
MIC [13]: 64 µg/mL (≈ 157 µM)
MIC [14]: 4 µg/mL (≈ 9.82 µM)
MIC [15]: 0.06 µg/mL (≈ 0.147 µM)
MIC [16]: 64 µg/mL (≈ 157 µM)
MIC [17]: 32 µg/mL (≈ 78.6 µM)
ED50 [18]: 39.3 mg/kg
ED50 [19]: 8 mg/kg
MIC [20]: 32 µg/mL (≈ 78.6 µM)
MIC [21]: 0.015 µg/mL (≈ 0.0368 µM)
MIC [22]: 8 µg/mL (≈ 19.6 µM)
MIC [23]: 2 µg/mL (≈ 4.91 µM)
MIC [24]: 0.03 µg/mL (≈ 0.0736 µM)
MIC [25]: 32 µg/mL (≈ 78.6 µM)
Ratio ED50 [26]: 3
MIC [27]: 0.5 µg/mL (≈ 1.23 µM)
MIC [28]: 1 µg/mL (≈ 2.45 µM)
MIC [29]: 0.25 µg/mL (≈ 0.614 µM)
MIC [30]: 0.03 µg/mL (≈ 0.0736 µM)
Ratio ED50 [31]: 3.1
MIC [32]: 32 µg/mL (≈ 78.6 µM)
MIC [33]: 0.5 µg/mL (≈ 1.23 µM)
MIC [34]: 0.06 µg/mL (≈ 0.147 µM)
MIC [35]: 32 µg/mL (≈ 78.6 µM)
MIC [36]: 2 µg/mL (≈ 4.91 µM)
MIC [37]: 32 µg/mL (≈ 78.6 µM)
MIC [38]: 32 µg/mL (≈ 78.6 µM)
MIC [39]: 0.03 µg/mL (≈ 0.0736 µM)
MIC [40]: 0.5 µg/mL (≈ 1.23 µM)
MIC [41]: 8 µg/mL (≈ 19.6 µM)
MIC [42]: 32 µg/mL (≈ 78.6 µM)
MIC [43]: 32 µg/mL (≈ 78.6 µM)
MIC [44]: 0.008 µg/mL (≈ 0.0196 µM)
MIC [45]: 32 µg/mL (≈ 78.6 µM)
MIC [46]: 16 µg/mL (≈ 39.3 µM)
